# Test system: Fibroblast
# Assay: Multiplex assay against human fibroblast
# Type: toxicity, cell-based
# Procedure, shortened: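 Cells were classed with CellPathfinder machine-learning gating, first as Hoechst high-intensity objects or normal cells, then (normal cells) as healthy, pyknosed or fragmented nuclei, and finally (pyknosed cells) as mitotic or apoptotic. Staining of live cells at seeding used Hoechst33342, BioTracker Green Microtubule Cytoskeleton Dye, MitoTracker Red and Annexin V Alexa Fluor 680, with imaging on a CQ1 microscope at 37°C and 5% CO2 after compound addition. Tubulin, mitochondrial-mass and membrane-permeability phenotypes are per cents of healthy-nucleus cells.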
# [1] = 12 h, 1 µM, compound concentration 1 uM, replicate 1
# [2] = 12 h, 1 µM, compound concentration 1 uM, replicate 2
# [3] = 12 h, 10 µM, compound concentration 10 uM, replicate 1
# [4] = 12 h, 10 µM, compound concentration 10 uM, replicate 2
# [5] = 24 h, 1 µM, compound concentration 1 uM, replicate 1
# [6] = 24 h, 1 µM, compound concentration 1 uM, replicate 2
# [7] = 24 h, 10 µM, compound concentration 10 uM, replicate 1
# [8] = 24 h, 10 µM, compound concentration 10 uM, replicate 2
# [9] = 48 h, 1 µM, compound concentration 1 uM, replicate 1
# [10] = 48 h, 1 µM, compound concentration 1 uM, replicate 2
# [11] = 48 h, 10 µM, compound concentration 10 uM, replicate 1
# [12] = 48 h, 10 µM, compound concentration 10 uM, replicate 2
smiles,measurement,setting,value
C[C@@H]1C[C@H]2[C@@H]3CCC4=CC(=O)C=C[C@]4(C)[C@@]3(F)[C@@H](O)C[C@]2(C)[C@@]1(O)C(=O)CO [DEXAMETHASONE],Population Apoptotic (%),[1],62%
same,Population Fragmented Nuclei (%),[1],18%
same,Population Healthy Nuclei (%),[1],66%
same,Population Hoechst High Intensity Objects (%),[1],7%
same,Population Membrane Permeable-Phenotype (%),[1],0%
same,Population Mitochondria Different-Phenotype (%),[1],2%
same,Population Mitotic Cells (%),[1],37%
same,Population Normal (%),[1],92%
same,Population Pyknosed Nuclei (%),[1],15%
same,Population Tubulin-Different-Phenotype (%),[1],26%
same,Population Apoptotic (%),[2],38%
same,Population Fragmented Nuclei (%),[2],30%
same,Population Healthy Nuclei (%),[2],48%
same,Population Hoechst High Intensity Objects (%),[2],3%
same,Population Membrane Permeable-Phenotype (%),[2],9%
same,Population Mitochondria Different-Phenotype (%),[2],4%
same,Population Mitotic Cells (%),[2],61%
same,Population Normal (%),[2],96%
same,Population Pyknosed Nuclei (%),[2],20%
same,Population Tubulin-Different-Phenotype (%),[2],52%
same,Population Apoptotic (%),[3],35%
same,Population Fragmented Nuclei (%),[3],20%
same,Population Healthy Nuclei (%),[3],65%
same,Population Hoechst High Intensity Objects (%),[3],2%
same,Population Membrane Permeable-Phenotype (%),[3],1%
same,Population Mitochondria Different-Phenotype (%),[3],5%
same,Population Mitotic Cells (%),[3],65%
same,Population Normal (%),[3],98%
same,Population Pyknosed Nuclei (%),[3],13%
same,Population Tubulin-Different-Phenotype (%),[3],22%
same,Population Apoptotic (%),[4],30%
same,Population Fragmented Nuclei (%),[4],24%
same,Population Healthy Nuclei (%),[4],52%
same,Population Hoechst High Intensity Objects (%),[4],6%
same,Population Membrane Permeable-Phenotype (%),[4],4%
same,Population Mitochondria Different-Phenotype (%),[4],2%
same,Population Mitotic Cells (%),[4],69%
same,Population Normal (%),[4],93%
same,Population Pyknosed Nuclei (%),[4],23%
same,Population Tubulin-Different-Phenotype (%),[4],53%
same,Population Apoptotic (%),[5],48%
same,Population Fragmented Nuclei (%),[5],14%
same,Population Healthy Nuclei (%),[5],68%
same,Population Hoechst High Intensity Objects (%),[5],5%
same,Population Membrane Permeable-Phenotype (%),[5],1%
same,Population Mitochondria Different-Phenotype (%),[5],3%
same,Population Mitotic Cells (%),[5],52%
same,Population Normal (%),[5],94%
same,Population Pyknosed Nuclei (%),[5],17%
same,Population Tubulin-Different-Phenotype (%),[5],26%
same,Population Apoptotic (%),[6],31%
same,Population Fragmented Nuclei (%),[6],29%
same,Population Healthy Nuclei (%),[6],50%
same,Population Hoechst High Intensity Objects (%),[6],6%
same,Population Membrane Permeable-Phenotype (%),[6],4%
same,Population Mitochondria Different-Phenotype (%),[6],1%
same,Population Mitotic Cells (%),[6],68%
same,Population Normal (%),[6],93%
same,Population Pyknosed Nuclei (%),[6],19%
same,Population Tubulin-Different-Phenotype (%),[6],53%
same,Population Apoptotic (%),[7],42%
same,Population Fragmented Nuclei (%),[7],15%
same,Population Healthy Nuclei (%),[7],65%
same,Population Hoechst High Intensity Objects (%),[7],3%
same,Population Membrane Permeable-Phenotype (%),[7],1%
same,Population Mitochondria Different-Phenotype (%),[7],6%
same,Population Mitotic Cells (%),[7],57%
same,Population Normal (%),[7],96%
same,Population Pyknosed Nuclei (%),[7],18%
same,Population Tubulin-Different-Phenotype (%),[7],22%
same,Population Apoptotic (%),[8],30%
same,Population Fragmented Nuclei (%),[8],30%
same,Population Healthy Nuclei (%),[8],44%
same,Population Hoechst High Intensity Objects (%),[8],6%
same,Population Membrane Permeable-Phenotype (%),[8],10%
same,Population Mitochondria Different-Phenotype (%),[8],2%
same,Population Mitotic Cells (%),[8],69%
same,Population Normal (%),[8],93%
same,Population Pyknosed Nuclei (%),[8],24%
same,Population Tubulin-Different-Phenotype (%),[8],45%
same,Population Apoptotic (%),[9],46%
same,Population Fragmented Nuclei (%),[9],22%
same,Population Healthy Nuclei (%),[9],52%
same,Population Hoechst High Intensity Objects (%),[9],6%
same,Population Membrane Permeable-Phenotype (%),[9],2%
same,Population Mitochondria Different-Phenotype (%),[9],4%
same,Population Mitotic Cells (%),[9],53%
same,Population Normal (%),[9],93%
same,Population Pyknosed Nuclei (%),[9],24%
same,Population Tubulin-Different-Phenotype (%),[9],34%
same,Population Apoptotic (%),[10],37%
same,Population Fragmented Nuclei (%),[10],38%
same,Population Healthy Nuclei (%),[10],46%
same,Population Hoechst High Intensity Objects (%),[10],4%
same,Population Membrane Permeable-Phenotype (%),[10],4%
same,Population Mitotic Cells (%),[10],62%
same,Population Normal (%),[10],95%
same,Population Pyknosed Nuclei (%),[10],14%
same,Population Tubulin-Different-Phenotype (%),[10],53%
same,Population Apoptotic (%),[11],50%
same,Population Fragmented Nuclei (%),[11],22%
same,Population Healthy Nuclei (%),[11],55%
same,Population Hoechst High Intensity Objects (%),[11],4%
same,Population Membrane Permeable-Phenotype (%),[11],0%
same,Population Mitochondria Different-Phenotype (%),[11],7%
same,Population Mitotic Cells (%),[11],50%
same,Population Normal (%),[11],95%
same,Population Pyknosed Nuclei (%),[11],22%
same,Population Tubulin-Different-Phenotype (%),[11],19%
same,Population Apoptotic (%),[12],37%
same,Population Fragmented Nuclei (%),[12],36%
same,Population Healthy Nuclei (%),[12],43%
same,Population Hoechst High Intensity Objects (%),[12],7%
same,Population Membrane Permeable-Phenotype (%),[12],10%
same,Population Mitochondria Different-Phenotype (%),[12],0%
same,Population Mitotic Cells (%),[12],62%
same,Population Normal (%),[12],92%
same,Population Pyknosed Nuclei (%),[12],20%
same,Population Tubulin-Different-Phenotype (%),[12],39%

# From ChEMBL document CHEMBL5058577, “EUbOPEN Chemogenomics Library 2 (Multiplex)” (2022)
